Measured values as given in ChEMBL document CHEMBL4011642, “Potent, Selective, and Cell Active Protein Arginine Methyltransferase 5 (PRMT5) Inhibitor Developed by Structure-Based Virtual Screening and Hit Optimization” (J Med Chem, 2017).
Activity calls are given as the source filed them. No cut-off for these calls is given here.

Legend:
[1] = target: T1, PRMT5/MEP50 complex (Homo sapiens, UniProt O14744); assay: Inhibition of recombinant human N-terminal FLAG-tagged PRMT5 (2 to end residues) /human N-terminal His-tagged MEP50 (2 to end residues) expressed in HEK293F cells using histone H4 as substrate preincubated for 15 mins followed by substrate/S-adenosyl methionine addition measured after 60 mins by alpha LISA assay; parameters: species or system HEK293
T1 sequence (O14744 whole entry): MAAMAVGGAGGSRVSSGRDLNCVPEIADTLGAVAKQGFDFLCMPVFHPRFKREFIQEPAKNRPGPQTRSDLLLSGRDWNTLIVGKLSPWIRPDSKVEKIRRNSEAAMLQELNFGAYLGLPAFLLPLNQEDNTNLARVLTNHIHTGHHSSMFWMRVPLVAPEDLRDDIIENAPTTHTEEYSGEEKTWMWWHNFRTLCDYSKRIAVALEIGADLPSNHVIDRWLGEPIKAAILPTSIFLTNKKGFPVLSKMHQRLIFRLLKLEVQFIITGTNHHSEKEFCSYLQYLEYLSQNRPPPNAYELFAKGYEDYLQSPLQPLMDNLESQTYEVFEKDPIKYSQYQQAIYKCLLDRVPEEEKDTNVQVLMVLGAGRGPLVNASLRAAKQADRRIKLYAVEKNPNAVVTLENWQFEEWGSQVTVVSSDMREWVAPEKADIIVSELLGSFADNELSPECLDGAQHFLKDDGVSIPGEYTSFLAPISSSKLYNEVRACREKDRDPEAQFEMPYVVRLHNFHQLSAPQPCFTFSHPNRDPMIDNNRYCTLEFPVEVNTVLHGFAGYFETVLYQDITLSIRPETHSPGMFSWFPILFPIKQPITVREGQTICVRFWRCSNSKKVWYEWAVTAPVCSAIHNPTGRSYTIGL
T1 sequence (Q9BQA1 whole entry, further chain): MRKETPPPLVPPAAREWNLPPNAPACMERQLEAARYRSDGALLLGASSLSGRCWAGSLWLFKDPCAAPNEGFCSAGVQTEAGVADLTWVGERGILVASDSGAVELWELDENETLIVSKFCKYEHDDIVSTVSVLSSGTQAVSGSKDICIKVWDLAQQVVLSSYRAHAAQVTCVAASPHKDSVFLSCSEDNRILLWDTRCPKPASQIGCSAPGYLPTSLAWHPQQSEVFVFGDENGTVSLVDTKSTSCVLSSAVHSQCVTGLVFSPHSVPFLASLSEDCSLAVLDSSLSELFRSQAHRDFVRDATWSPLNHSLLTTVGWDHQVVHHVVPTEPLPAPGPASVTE

[2] = target: T1, PRMT5/MEP50 complex; assay: Inhibition of recombinant human N-terminal FLAG-tagged PRMT5 (2 to end residues)/human N-terminal His-tagged MEP50 (2 to end residues) expressed in HEK293F cells using histone H4 as substrate in presence of [3H]-SAM after 60 mins by chemiluminescent assay; format: cell-based, HEK293; details: in the assay text read “radioactive methylation assay” for “chemiluminescent assay”
Method in brief: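 PRMT5/MEP50 complex in modified Tris buffer with 3-fold diluted compound (1% DMSO final) preincubated 15 min at RT. Substrate added and reaction started with [3H]-SAM; 60 min at RT, stopped with cold SAM. Transferred to Flashplate, washed, counted on MicroBeta.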

[3] = system: HUVEC; assay: Cytotoxicity against human HUVEC assessed as cell growth inhibition after 8 days by Cell Titer-Glo assay; format: cell-based; details: 192 h
Method in brief: (§1)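 Normal cells (HUVEC from ATCC; RCTEC) grown in RPMI1640 with 10% FBS and 1% penicillin/streptomycin, 5% CO2, 37 °C. Seeded at 0.5–1 × 10^5 cells/well; compound (0–100 μM) added after 6 h. Cells counted and replated with fresh medium and compound every 4 days over 8 days. Viability by CellTiter-Glo luminescence; concentration–response curves fitted at each time point.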

[4] = system: MV4-11; assay: Cytotoxicity against human MV411 cells assessed as cell growth inhibition after 12 days by Cell Titer-Glo assay; details: MV4-11, 288 h
[5] = system: JeKo-1; assay: Cytotoxicity against human JeKo1 cells assessed as cell growth inhibition after 12 days by Cell Titer-Glo assay; format: functional, cell-based; details: JeKo-1, 288 h
Method in brief: (§2)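 Cancer lines grown in RPMI1640 with 10% FBS and 1% penicillin/streptomycin, 5% CO2, 37 °C. Seeded at 0.5–1 × 10^5 cells/well; compound (0–100 μM) added after 6 h. Counted and replated at equal numbers with fresh medium and compound every 4 days, up to 12 days. Viable cells by CellTiter-Glo luminescence; concentration–response curves fitted at each time point.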

[6] = system: Z-138; assay: Cytotoxicity against human Z138 cells assessed as cell growth inhibition after 12 days by Cell Titer-Glo assay; format: functional, cell-based; details: Z-138, 288 h; method in brief: as §2
[7] = Cytotoxicity against human RCTEC assessed as cell growth inhibition after 8 days by Cell Titer-Glo assay; format: cell-based; details: 192 h; method in brief: as §1
[8] = system: MV4-11; assay: Cytotoxicity against human MV411 cells assessed as cell growth inhibition after 4 days by Cell Titer-Glo assay; format: functional, cell-based; details: MV4-11, 96 h; method in brief: as §2
[9] = system: MV4-11; assay: Cytotoxicity against human MV411 cells assessed as cell growth inhibition after 8 days by Cell Titer-Glo assay; format: functional, cell-based; details: MV4-11, 192 h; method in brief: as §2
[10] = target: Protein arginine N-methyltransferase 5 (Homo sapiens) (UniProt O14744); assay: Inhibition of PRMT5 in human MV411 cells assessed as downregulation of SmD3 after 6 days by Western blot analysis; format: cell-based
Sequence of Protein arginine N-methyltransferase 5 (Homo sapiens) (O14744 whole entry): as the sequence (O14744 whole entry) above
Method in brief: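 MV4-11 cells treated with compound over a 0–20 μM titration for 6 days. Whole-cell lysates run on 4–12% SDS-PAGE, transferred to nitrocellulose, blocked in 5% milk. Probed overnight at 4 °C with anti-symmetric dimethylarginine (SDMA) and GAPDH antibodies, then HRP secondary. SmD3-colocalizing band assessed.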

[11] = target: T2, PRMT5/MEP50 complex (Homo sapiens) (UniProt O14744+Q9BQA1); assay: (§3) Competitive inhibition of recombinant human N-terminal FLAG-tagged PRMT5 (2 to end residues) /human N-terminal His-tagged MEP50 (2 to end residues) expressed in HEK293F cells using peptide substrate preincubated for 15 mins followed by substrate/[3H]-SAM addition measured after 60 mins under varying concentration of SAM; format: cell-based
Method in brief: (§4)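 Mechanism study in modified Tris buffer. PRMT5/MEP50 preincubated 15 min at RT with serially diluted compound (1% DMSO final), then peptide added and reaction started with [3H]-SAM. For the SAM study, [3H]-SAM was set at 7 concentrations with fixed peptide. For the peptide study, peptide was set at 7 concentrations with fixed SAM. Run 60 min at RT, stopped with cold SAM, Flashplate capture, MicroBeta counting.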

[12] = target: T2, PRMT5/MEP50 complex (Homo sapiens); assay: as §3, with “Non-competitive inhibition” for “Competitive inhibition”, “of peptide” for “of SAM”; format: cell-based; method in brief: as §4
[13] = system: KOPN-8; assay: Cytotoxicity against human KOPN8 cells assessed as cell growth inhibition after 12 days by Cell Titer-Glo assay; details: KOPN-8, 288 h
[14] = target: T2, PRMT5/MEP50 complex (Homo sapiens); assay: as §3, with “of peptide” for “of SAM”; format: cell-based; method in brief: as §4
[15] = target: T2, PRMT5/MEP50 complex (Homo sapiens); assay: as §3, with “Uncompetitive” for “Competitive”; format: cell-based; method in brief: as §4

SMILES	IC50 [1] [µM]	further results
O=C(/C=C/c1ccc(-c2ccccc2[N+](=O)[O-])o1)c1ccccc1	23	IC50 [2]: 169 µM
COC(=O)c1ccccc1NC(=O)CSc1nc2cc([N+](=O)[O-])ccc2[nH]1	0.83	–
COc1ccc2[nH]c(SCC(=O)Nc3ccccc3Cl)nc2c1	47	–
COC(=O)c1ccccc1NC(=O)CSc1nc2ccccc2[nH]1	8.1	IC50 [2]: 24 µM
COc1ccc2[nH]c(SCC(=O)Nc3ccccc3)nc2c1	33	–
CNC(=O)c1ccccc1NC(=O)CSc1nc2cc(OC)ccc2[nH]1	> 200	–
COC(=O)c1ccccc1NC(=O)CSc1nc2cc(O)ccc2[nH]1	> 100	–
COC(=O)c1ccccc1NC(=O)CSc1nc2c(Cl)cccc2[nH]1	> 100	–
OCCNCc1c(OCc2ccccc2F)ccc2ccccc12	18	IC50 [2]: 172 µM
COC(=O)c1ccccc1NC(=O)CSc1nc2cc(OC)ccc2[nH]1	–	Activity [3]: Non-Toxic; EC50 [4]: 6.53 µM; EC50 [5]: 15 to 70 µM; EC50 [6]: 15 to 70 µM; Activity [7]: Non-Toxic; EC50 [8]: 80.7 µM; EC50 [9]: 25.7 µM; inhibition [10]: Dose-dependent effect; inhibition [11]: Active; inhibition [12]: Active; EC50 [13]: 15 to 70 µM
COC(=O)c1ccccc1NC(=O)CSc1nc2cc(F)ccc2[nH]1	3.3	–
COC(=O)c1ccccc1NC(=O)CSc1nc2c(OC)cccc2[nH]1	> 100	–
COc1ccc2[nH]c(SCC(=O)Nc3ccccc3N(C)C)nc2c1	25	–
COc1ccc2[nH]c(SCC(=O)Nc3ccccc3C)nc2c1	> 200	–
COC(=O)c1ccccc1NC(=O)CSc1nc2cc(N(C)C)ccc2[nH]1	0.33	–
Clc1ccc(CNCC2CCNCC2)cc1Cl	27	–
Cc1ccc(OCc2nnc3sc(-c4cccnc4)nn23)cc1	26	IC50 [2]: > 200 µM
COc1ccc2[nH]c(SCC(=O)Nc3ccccc3OC)nc2c1	19	–
COC(=O)c1cccc(NC(=O)CSc2nc3cc(OC)ccc3[nH]2)c1	52	–

SMILES	IC50 [1] [µM]	further results
COC(=O)c1ccccc1NC(=O)CSc1nc2cc(OC(C)C)ccc2[nH]1	2.8	–
COC(=O)c1ccccc1NC(=O)CSc1nc2cc(Br)ccc2[nH]1	0.34	–
COc1ccc2[nH]c(SCC(=O)Nc3ccccc3C(C)=O)nc2c1	2.9	–
COC(=O)c1ccncc1NC(=O)CSc1nc2cc(OC)ccc2[nH]1	2.4	–
CNc1ccc2[nH]c(SCC(=O)Nc3ccccc3C(=O)OC)nc2c1	1.6	–
COC(=O)c1ccccc1NC(=O)CSc1nc2cc(C)ccc2[nH]1	1.4	–
O=C(NC[C@H](O)CN1CCc2ccccc2C1)c1cc(NC2COC2)ncn1	–	inhibition [14]: Active; inhibition [15]: Active
COC(=O)c1ccccc1NC(=O)CSc1nc2nc(OC)ccc2[nH]1	8.4	–
COc1ccc2[nH]c(SCC(=O)Nc3ccccc3C(=O)N(C)C)nc2c1	> 200	–
CCCOc1ccc2[nH]c(SCC(=O)Nc3ccccc3C(=O)OC)nc2c1	0.53	–
CCOc1ccc2[nH]c(SCC(=O)Nc3ccccc3C(=O)OC)nc2c1	0.35	–
COC(=O)c1ccccc1NC(=O)CSc1nc2c(C)cccc2[nH]1	> 100	–
COC(=O)c1ccccc1NC(=O)CSc1nc2cc(Cl)ccc2[nH]1	0.5	–
COc1ccc2[nH]c(SCC(=O)Nc3ccccc3C(=O)O)nc2c1	> 100	–
COC(=O)c1ccccc1NC(=O)CSc1nc2cc(N)ccc2[nH]1	40	–
COC(=O)c1ccccc1NC(=O)CSc1nc2ccncc2[nH]1	87	–
CCOC(=O)c1ccccc1NC(=O)CSc1nc2cc(OC)ccc2[nH]1	1.9	–
COC(=O)c1ccc(NC(=O)CSc2nc3cc(OC)ccc3[nH]2)cc1	> 100	–
COc1ccc(C(=O)NC2C=NCS2)c(OC)c1 (stereo not drawn)	27	–
